Source: ChEMBL document CHEMBL4118021, “Studies of TAK1-centered polypharmacology with novel covalent TAK1 inhibitors” (Bioorg Med Chem, 2017)
Active and inactive are the calls of the source. No cut-off for these calls is given here.

Key:
[1] = biological target: Calponin-2 (Homo sapiens) (UniProt Q99439); assay: Binding affinity to CNN2 in human NCI-H358 cells at 1 uM by mass spectrometry based pull down assay; assay type: cell-based
[2] = biological target: Ribonucleoside-diphosphate reductase large subunit (Homo sapiens) (UniProt P23921); assay: Binding affinity to RRM1 in human NCI-H358 cells at 1 uM by mass spectrometry based pull down assay; assay type: cell-based
[3] = biological target: Alpha-2-HS-glycoprotein (Homo sapiens) (UniProt P02765); assay: Binding affinity to AHSG in human NCI-H23 cells at 1 uM by mass spectrometry based pull down assay; assay type: cell-based
Chain of Alpha-2-HS-glycoprotein (Homo sapiens) (P02765 whole entry): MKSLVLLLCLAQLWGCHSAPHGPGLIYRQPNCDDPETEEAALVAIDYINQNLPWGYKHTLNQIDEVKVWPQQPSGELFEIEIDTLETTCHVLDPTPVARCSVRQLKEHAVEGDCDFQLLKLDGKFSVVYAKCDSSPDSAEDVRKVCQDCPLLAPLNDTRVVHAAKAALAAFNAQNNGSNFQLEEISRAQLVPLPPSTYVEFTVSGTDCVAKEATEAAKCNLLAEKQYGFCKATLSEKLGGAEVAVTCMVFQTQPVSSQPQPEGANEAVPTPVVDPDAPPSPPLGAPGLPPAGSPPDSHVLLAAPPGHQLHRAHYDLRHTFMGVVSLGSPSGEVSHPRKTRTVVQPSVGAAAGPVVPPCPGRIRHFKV
In short: (§1)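 NCI-H23 or NCI-H358 cells were grown and lysed. Lysates were incubated overnight at 4 °C with 1 μM biotinylated covalent probe or DMSO, then pulled down on streptavidin beads. Proteins were run on polyacrylamide gels and stained with Coomassie. Bands were excised, digested and identified by mass spectrometry.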

[4] = biological target: Glutamine--fructose-6-phosphate aminotransferase [isomerizing] 1 (Homo sapiens) (UniProt Q06210); assay: Binding affinity to GFPT1 in human NCI-H23 cells at 1 uM by mass spectrometry based pull down assay; assay type: cell-based
Chain of Glutamine--fructose-6-phosphate aminotransferase [isomerizing] 1 (Homo sapiens) (Q06210 whole entry): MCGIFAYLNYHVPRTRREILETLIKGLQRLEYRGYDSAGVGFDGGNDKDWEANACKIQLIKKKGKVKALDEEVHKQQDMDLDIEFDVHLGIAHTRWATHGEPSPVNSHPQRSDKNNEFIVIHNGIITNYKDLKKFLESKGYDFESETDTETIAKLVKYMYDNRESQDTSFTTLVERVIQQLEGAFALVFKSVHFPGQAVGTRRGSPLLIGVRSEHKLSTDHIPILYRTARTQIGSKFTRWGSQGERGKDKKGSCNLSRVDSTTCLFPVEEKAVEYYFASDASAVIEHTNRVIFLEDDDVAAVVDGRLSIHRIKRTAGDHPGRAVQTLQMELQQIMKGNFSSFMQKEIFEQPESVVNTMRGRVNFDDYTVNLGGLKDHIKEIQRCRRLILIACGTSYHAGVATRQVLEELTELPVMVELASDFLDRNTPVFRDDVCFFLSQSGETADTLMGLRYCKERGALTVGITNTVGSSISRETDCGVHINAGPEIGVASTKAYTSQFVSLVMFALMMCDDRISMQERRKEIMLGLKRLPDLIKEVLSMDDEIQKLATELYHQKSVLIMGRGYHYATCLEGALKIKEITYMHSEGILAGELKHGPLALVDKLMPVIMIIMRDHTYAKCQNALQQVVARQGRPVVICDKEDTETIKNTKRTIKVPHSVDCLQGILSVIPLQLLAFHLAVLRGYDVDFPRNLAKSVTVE

[5] = biological target: Mitochondrial import inner membrane translocase subunit TIM50 (Homo sapiens) (UniProt Q3ZCQ8); assay: Binding affinity to TIMM50 in human NCI-H358 cells at 1 uM by mass spectrometry based pull down assay; assay type: cell-based
[6] = biological target: ADP/ATP translocase 2 (Homo sapiens) (UniProt P05141); assay: Binding affinity to SLC25A5 in human NCI-H23 cells at 1 uM by mass spectrometry based pull down assay; assay type: cell-based
Chain of ADP/ATP translocase 2 (Homo sapiens) (P05141 whole entry): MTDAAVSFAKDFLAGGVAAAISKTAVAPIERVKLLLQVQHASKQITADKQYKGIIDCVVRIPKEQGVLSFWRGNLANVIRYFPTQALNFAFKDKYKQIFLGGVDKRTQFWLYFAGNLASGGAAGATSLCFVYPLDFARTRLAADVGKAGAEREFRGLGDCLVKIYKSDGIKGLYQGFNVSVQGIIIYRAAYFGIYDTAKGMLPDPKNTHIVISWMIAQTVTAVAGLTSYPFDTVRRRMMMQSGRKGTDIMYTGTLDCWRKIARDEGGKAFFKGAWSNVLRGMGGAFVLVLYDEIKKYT

[7] = biological target: Poly(rC)-binding protein 1 (Homo sapiens) (UniProt Q15365); assay: Binding affinity to PCBP1 in human NCI-H23 cells at 1 uM by mass spectrometry based pull down assay; assay type: cell-based
[8] = biological target: Tyrosine-protein kinase Yes (Homo sapiens) (UniProt P07947); assay: Binding affinity to YES1 in human NCI-H23 cells at 1 uM by mass spectrometry based pull down assay; assay type: cell-based
Chain of Tyrosine-protein kinase Yes (Homo sapiens) (P07947 2-543 limits assumed): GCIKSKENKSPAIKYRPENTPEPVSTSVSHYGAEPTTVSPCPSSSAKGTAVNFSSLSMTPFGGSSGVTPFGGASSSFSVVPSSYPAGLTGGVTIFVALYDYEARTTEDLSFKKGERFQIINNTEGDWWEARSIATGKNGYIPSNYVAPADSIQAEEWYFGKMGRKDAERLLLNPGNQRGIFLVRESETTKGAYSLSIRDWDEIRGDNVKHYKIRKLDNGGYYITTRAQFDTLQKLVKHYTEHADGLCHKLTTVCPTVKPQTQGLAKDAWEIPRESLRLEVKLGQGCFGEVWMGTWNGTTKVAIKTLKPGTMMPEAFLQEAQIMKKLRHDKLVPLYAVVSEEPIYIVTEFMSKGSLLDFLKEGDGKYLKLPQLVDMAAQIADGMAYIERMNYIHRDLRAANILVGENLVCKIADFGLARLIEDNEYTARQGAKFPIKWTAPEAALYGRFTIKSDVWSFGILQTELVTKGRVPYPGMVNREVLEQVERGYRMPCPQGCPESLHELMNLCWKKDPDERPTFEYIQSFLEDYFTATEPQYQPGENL

[9] = biological target: Actin-related protein 2/3 complex subunit 5 (Homo sapiens) (UniProt O15511); assay: Binding affinity to ARPC5 in human NCI-H358 cells at 1 uM by mass spectrometry based pull down assay; assay type: cell-based
[10] = biological target: Acylamino-acid-releasing enzyme (Homo sapiens) (UniProt P13798); assay: Binding affinity to APEH in human NCI-H23 cells at 1 uM by mass spectrometry based pull down assay; assay type: cell-based
[11] = biological target: T1, Dual specificity mitogen-activated protein kinase kinase 6 (Homo sapiens) (UniProt P52564); assay: Binding affinity to MAP2K6 in human NCI-H23 cells at 1 uM by mass spectrometry based pull down assay; assay type: cell-based
T1 sequence (whole entry): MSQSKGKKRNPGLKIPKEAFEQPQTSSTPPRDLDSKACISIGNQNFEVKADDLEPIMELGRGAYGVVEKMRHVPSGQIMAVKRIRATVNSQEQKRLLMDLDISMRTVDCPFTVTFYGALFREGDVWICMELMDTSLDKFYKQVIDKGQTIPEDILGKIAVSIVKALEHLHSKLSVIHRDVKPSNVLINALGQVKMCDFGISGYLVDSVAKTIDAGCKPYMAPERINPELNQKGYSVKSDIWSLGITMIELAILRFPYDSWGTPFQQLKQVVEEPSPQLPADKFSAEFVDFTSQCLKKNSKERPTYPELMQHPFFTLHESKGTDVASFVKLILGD

[12] = biological target: Multifunctional protein CAD (Homo sapiens) (UniProt P27708); assay: Binding affinity to CAD in human NCI-H358 cells at 1 uM by mass spectrometry based pull down assay; assay type: cell-based
[13] = biological target: Inter-alpha-trypsin inhibitor heavy chain H2 (Homo sapiens) (UniProt P19823); assay: Binding affinity to ITIH2 in human NCI-H358 cells at 1 uM by mass spectrometry based pull down assay; assay type: cell-based
[14] = biological target: Coatomer subunit beta (Homo sapiens) (UniProt P53618); assay: Binding affinity to COPB1 in human NCI-H358 cells at 1 uM by mass spectrometry based pull down assay; assay type: cell-based
Chain of Coatomer subunit beta (Homo sapiens) (P53618 whole entry): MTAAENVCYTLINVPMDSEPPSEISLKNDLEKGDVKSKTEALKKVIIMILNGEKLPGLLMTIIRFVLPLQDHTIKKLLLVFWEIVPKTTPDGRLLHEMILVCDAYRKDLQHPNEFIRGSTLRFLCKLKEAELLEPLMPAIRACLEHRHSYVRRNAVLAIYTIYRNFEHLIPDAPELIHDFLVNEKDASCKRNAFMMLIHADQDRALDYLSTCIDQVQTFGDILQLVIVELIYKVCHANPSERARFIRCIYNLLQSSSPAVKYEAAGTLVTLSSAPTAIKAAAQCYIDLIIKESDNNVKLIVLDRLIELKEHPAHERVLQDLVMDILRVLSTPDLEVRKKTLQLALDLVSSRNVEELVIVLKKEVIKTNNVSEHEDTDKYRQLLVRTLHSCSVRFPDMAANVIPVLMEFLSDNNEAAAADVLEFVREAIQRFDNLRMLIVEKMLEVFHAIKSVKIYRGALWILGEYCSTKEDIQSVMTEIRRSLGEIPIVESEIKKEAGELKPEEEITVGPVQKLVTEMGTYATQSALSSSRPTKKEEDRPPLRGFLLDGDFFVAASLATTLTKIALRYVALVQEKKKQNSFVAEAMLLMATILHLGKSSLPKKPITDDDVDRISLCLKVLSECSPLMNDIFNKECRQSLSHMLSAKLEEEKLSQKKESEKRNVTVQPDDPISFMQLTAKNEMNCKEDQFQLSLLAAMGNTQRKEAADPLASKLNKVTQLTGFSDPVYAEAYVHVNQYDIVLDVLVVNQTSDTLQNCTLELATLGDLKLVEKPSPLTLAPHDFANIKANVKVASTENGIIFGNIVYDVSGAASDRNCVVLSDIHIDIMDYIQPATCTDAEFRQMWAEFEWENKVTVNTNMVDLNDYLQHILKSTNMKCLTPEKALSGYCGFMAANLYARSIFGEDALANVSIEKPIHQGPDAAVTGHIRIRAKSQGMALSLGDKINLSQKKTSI

[15] = biological target: 5'-AMP-activated protein kinase subunit gamma-1 (Homo sapiens) (UniProt P54619); assay: Binding affinity to PRKAG1 in human NCI-H358 cells at 1 uM by mass spectrometry based pull down assay; assay type: cell-based
[16] = biological target: E3 ubiquitin-protein ligase TRIM33 (Homo sapiens) (UniProt Q9UPN9); assay: Binding affinity to TRIM33 in human NCI-H23 cells at 1 uM by mass spectrometry based pull down assay; assay type: cell-based
[17] = biological target: Protein arginine N-methyltransferase 5 (Homo sapiens) (UniProt O14744); assay: Binding affinity to PRMT5 in human NCI-H358 cells at 1 uM by mass spectrometry based pull down assay; assay type: cell-based
[18] = biological target: T2, Dual specificity mitogen-activated protein kinase kinase 4 (Homo sapiens) (UniProt P45985); assay: Binding affinity to MAP2K4 in human NCI-H358 cells at 1 uM by mass spectrometry based pull down assay; assay type: cell-based
T2 sequence (whole entry): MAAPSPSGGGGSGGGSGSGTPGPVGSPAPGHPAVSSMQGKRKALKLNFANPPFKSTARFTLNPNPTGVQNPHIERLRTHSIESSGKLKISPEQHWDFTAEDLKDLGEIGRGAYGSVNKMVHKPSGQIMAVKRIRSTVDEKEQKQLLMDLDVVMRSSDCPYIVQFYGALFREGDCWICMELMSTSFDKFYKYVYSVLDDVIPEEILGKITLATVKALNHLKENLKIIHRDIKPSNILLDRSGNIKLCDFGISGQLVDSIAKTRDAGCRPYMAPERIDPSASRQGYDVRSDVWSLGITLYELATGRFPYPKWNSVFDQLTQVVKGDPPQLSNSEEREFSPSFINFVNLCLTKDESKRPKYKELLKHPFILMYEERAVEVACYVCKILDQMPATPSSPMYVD

[19] = biological target: Aldehyde dehydrogenase family 16 member A1 (Homo sapiens) (UniProt Q8IZ83); assay: Binding affinity to ALDH16A1 in human NCI-H23 cells at 1 uM by mass spectrometry based pull down assay; assay type: cell-based; in short: as §1
Chain of Aldehyde dehydrogenase family 16 member A1 (Homo sapiens) (Q8IZ83 whole entry): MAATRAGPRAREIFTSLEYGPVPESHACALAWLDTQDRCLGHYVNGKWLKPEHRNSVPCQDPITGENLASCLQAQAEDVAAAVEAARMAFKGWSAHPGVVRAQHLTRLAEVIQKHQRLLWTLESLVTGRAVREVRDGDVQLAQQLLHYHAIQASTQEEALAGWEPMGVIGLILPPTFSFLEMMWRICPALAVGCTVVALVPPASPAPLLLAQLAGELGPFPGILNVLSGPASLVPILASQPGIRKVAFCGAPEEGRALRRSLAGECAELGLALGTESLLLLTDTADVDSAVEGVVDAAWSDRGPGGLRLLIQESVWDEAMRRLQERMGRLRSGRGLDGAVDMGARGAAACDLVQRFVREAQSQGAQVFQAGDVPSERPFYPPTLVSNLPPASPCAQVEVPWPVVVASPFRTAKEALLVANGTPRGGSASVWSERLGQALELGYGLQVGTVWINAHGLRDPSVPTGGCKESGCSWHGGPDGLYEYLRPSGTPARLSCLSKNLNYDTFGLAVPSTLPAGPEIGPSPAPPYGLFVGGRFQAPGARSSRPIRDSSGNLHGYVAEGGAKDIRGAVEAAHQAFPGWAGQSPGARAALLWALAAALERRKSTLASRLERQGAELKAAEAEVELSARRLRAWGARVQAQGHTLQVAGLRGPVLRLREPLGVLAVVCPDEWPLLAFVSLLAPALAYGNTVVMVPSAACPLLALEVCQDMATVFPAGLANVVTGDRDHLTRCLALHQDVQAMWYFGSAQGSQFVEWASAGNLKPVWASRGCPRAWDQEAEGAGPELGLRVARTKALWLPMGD

[20] = biological target: Serine/threonine-protein kinase Nek8 (Homo sapiens) (UniProt Q86SG6); assay: Inhibition of NEK8 in human SKCO1 cells at 1 uM after 4 hrs using biotin labeled DLKTQNILLDK probe by mass-spectrometric analysis relative to control; assay type: cell-based
NCI-H23 = assay: Antiproliferative activity against human NCI-H23 cells harboring KRAS G12C mutant at; assay type: functional, cell-based
[21] = biological target: Platelet-derived growth factor receptor alpha (Homo sapiens) (UniProt P16234); assay: Inhibition of human PDGFRA (575 to 1002 residues) expressed in mammalian expression system assessed as enzyme activity at 10 uM by KINOMEScan assay relative to control; set-up: scale not given: the % may be the effect or the level left
In short: (§2)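 In vitro ATP-site competition binding assay across a panel of 456 kinases, with compound tested at 1 and 10 μM.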

[22] = biological target: Ribosomal protein S6 kinase alpha-6 (Homo sapiens) (UniProt Q9UK32); assay: Inhibition of human RSK4 (1 to 397 residues) expressed in mammalian expression system assessed as enzyme activity at 10 uM by KINOMEScan assay relative to control; set-up: scale not given: the % may be the effect or the level left; in short: as §2
Chain of Ribosomal protein S6 kinase alpha-6 (Homo sapiens) (Q9UK32 whole entry, the tested form may be a part): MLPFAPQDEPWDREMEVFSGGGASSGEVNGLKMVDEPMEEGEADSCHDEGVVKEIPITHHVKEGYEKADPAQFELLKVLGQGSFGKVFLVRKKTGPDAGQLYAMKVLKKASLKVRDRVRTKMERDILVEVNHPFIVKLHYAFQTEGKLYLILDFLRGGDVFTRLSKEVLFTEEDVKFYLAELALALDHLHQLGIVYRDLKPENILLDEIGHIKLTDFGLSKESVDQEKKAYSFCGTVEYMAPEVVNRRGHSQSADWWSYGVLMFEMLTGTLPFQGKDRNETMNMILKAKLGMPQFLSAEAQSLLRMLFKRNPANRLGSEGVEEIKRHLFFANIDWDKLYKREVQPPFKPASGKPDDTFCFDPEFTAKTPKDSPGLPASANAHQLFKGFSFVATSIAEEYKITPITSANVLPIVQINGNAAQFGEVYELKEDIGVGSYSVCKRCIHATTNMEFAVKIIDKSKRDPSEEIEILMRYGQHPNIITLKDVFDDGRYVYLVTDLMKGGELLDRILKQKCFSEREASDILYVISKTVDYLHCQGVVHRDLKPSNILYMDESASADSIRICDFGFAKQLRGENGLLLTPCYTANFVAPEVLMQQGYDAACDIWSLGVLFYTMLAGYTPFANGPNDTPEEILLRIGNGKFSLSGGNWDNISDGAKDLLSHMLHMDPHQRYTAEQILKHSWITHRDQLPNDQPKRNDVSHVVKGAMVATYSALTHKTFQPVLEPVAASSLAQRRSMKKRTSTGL

[23] = biological target: Receptor-interacting serine/threonine-protein kinase 4 (Homo sapiens) (UniProt P57078); assay: Inhibition of ANKRD3 in human SKCO1 cells at 1 uM after 4 hrs using biotin labeled TWLAIKCSPSLHVDDR probe by mass-spectrometric analysis relative to control; assay type: cell-based

Chain of Calponin-2 (Homo sapiens) (Q99439 whole entry): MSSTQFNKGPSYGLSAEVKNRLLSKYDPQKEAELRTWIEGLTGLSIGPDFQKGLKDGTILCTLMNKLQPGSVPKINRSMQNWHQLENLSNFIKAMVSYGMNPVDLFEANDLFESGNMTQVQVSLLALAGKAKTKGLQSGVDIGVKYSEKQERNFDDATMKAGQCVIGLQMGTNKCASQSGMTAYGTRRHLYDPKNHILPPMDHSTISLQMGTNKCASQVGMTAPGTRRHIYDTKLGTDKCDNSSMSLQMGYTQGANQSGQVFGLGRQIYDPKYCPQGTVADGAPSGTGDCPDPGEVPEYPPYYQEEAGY

Q: Which results are given for C=CC(=O)Nc1ccccc1Nc1nc(Nc2ccc(N3CCN(CCOCCOCCOCCNC(=O)CCCC[C@@H]4SC[C@@H]5NC(=O)N[C@@H]54)CC3)cc2)ncc1Cl?
A: Activity [1]: Active; Activity [2]: Active; Activity [3]: Active; Activity [4]: Active; Activity [5]: Active; Activity [6]: Active; Activity [7]: Active; Activity [8]: Active; Activity [9]: Active; Activity [10]: Active; Activity [11]: Active; Activity [12]: Active; Activity [13]: Active; Activity [14]: Active; Activity [15]: Active; Activity [16]: Active; Activity [17]: Active; Activity [18]: Active; Activity [19]: Active

Q: With COc1cc(O)c2c(c1)/C=C/C[C@H](O)[C@H](O)C(=O)/C=C\C[C@H](C)OC2=O as the molecule, how does the inhibition [20] read?
A: Its inhibition is -9.5%.

Q: What about the Activity (NCI-H23) of the same molecule?
A: The Activity was “Active”.

Q: And the Activity [21]?
A: The Activity was 1.4%.

Q: And the Activity [22]?
A: Its Activity is 3%.

Q: Which inhibition [23] does the source give for C=CC(=O)Nc1ccccc1Nc1nc(Nc2ccc(N3CCN(C)CC3)cc2)ncc1Cl here?
A: The inhibition was -0.1%.
